Data from article PMC8182972 (Journal of medicinal chemistry, 2011).
Converted amounts (≈) assume the structure as drawn. “And” between values parts separate entries of the source, which are not always exact repeats. Equal values may be shown once. “Also recorded” adds a separate entry of the source.

Key:
[1] = tested on: PC12 cells expressing mutant G93A SOD1; format: cell-based; conditions: for EC50: PC12 cells expressing mutant G93A SOD1, MG132 100 nM, Calcein-AM viability
ALS patients = conditions: cited from earlier work
[2] = In vitro microsomal stability, human; format: in vitro ADME; conditions: 37 °C; for CLint scaled at 1 h, 5 µM: human, microsomes
[3] = In vitro microsomal stability, mouse; format: in vitro ADME; conditions: 5 μM, 37 °C; for CL’int: 1 h, with NADPH; for CL’int NADPH-free: absence of NADPH
Aqueous solubility = format: physicochemical; conditions: for Maximum Solubility: 1% DMSO in PBS
Caco-2 monolayer cells = assay: Caco-2 permeability; format: in vitro ADME; conditions: for Ratio (B→A / A→B): Caco-2 efflux ratio
primary cortical neurons = assay: Primary cortical neuron cell protection assay; format: cell-based, rat; conditions: MG132 100 nM; active = viability restored ≥ 5 SD from MG132 controls
SHSY-5Y = assay: Screen in other cell types: SHSY-5Y; format: cell-based
HeLa = assay: Screen in other cell types: HeLa; format: cell-based
HEK293 = assay: Screen in other cell types: HEK293; format: cell-based
[4] = Mouse in vivo steady-state level and blood-brain barrier penetration; parameters: species or system mice
Procedure, shortened: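 B6SJL mice received a 300 mg/kg bolus i.p. injection of test compound. Blood and brain were collected at 0, 1, 3, 6, 12 and 24 h, flash-frozen in liquid nitrogen and stored at -80 °C. Samples were quantified by mass spectrometry with ESI ionization in MRM mode.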

In vivo rat PK profiling = assay: In vivo rat PK profiling; parameters: species or system Sprague-Dawley rats; conditions: SD rats
Procedure, shortened: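 Sprague-Dawley rats received a single 1 mg/kg bolus of test compound, i.v. or orally. Plasma profiling gave AUC last, AUC/dose, T1/2, clearance, Vss, Cmax, Tmax and oral bioavailability (%F). Work was done by a contract partner.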

CYP2C19 = CYP2C19 (Homo sapiens, UniProt P33261); assay: CYP inhibition in human liver microsomes; format: biochemical
Chain of CYP2C19 (P33261 whole entry): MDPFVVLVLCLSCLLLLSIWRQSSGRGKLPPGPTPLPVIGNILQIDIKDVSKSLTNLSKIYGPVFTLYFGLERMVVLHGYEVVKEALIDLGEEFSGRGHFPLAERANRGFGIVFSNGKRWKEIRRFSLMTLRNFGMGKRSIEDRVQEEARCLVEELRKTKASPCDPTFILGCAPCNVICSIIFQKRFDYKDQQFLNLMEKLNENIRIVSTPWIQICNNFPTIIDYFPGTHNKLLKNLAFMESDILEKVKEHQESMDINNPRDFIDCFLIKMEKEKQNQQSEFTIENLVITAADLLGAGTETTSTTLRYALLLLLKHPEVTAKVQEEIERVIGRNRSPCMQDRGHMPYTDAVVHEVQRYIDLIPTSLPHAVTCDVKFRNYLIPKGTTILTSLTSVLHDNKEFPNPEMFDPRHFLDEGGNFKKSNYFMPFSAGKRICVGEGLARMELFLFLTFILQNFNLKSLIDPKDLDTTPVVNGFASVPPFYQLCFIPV
Procedure, shortened: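 Reversible CYP inhibition was measured in human liver microsomes across CYP1A2, 2C9, 2C19, 2D6 and 3A4. Each isozyme used a single probe substrate, except CYP3A4, which used both testosterone and midazolam. IC50 values were derived from this. Work was done by a contract partner.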

[5] = tested on: 68 in vitro enzyme and receptor assays; assay: LeadProfilingScreen; format: binding; conditions: 10 μM, in duplicate
Procedure, shortened: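 Test compound was screened at 10 μM in duplicate against a commercial panel of 68 enzyme and receptor assays. The panel covers common adverse CNS, cardiovascular, pulmonary and […] liabilities.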

[6] = Metabolite profiling of 1; format: in vitro ADME; conditions: rat liver microsomes, 5 μM, in the presence of NADPH, LC/MS/MS
Procedure, shortened: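 Test compound and its [15N2]-labelled analog (5 μM) were incubated in duplicate with or without rat liver microsomes, in the presence and absence of NADPH. Aliquots were taken at 0, 10, 20, 40 and 60 min. Protein was precipitated with acetonitrile containing internal standard, and supernatants were analysed by LC/MS/MS for new peaks absent from no-microsome, no-compound and no-NADPH controls.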

[7] = B6SJL, mouse, plasma, ip, 300 mg/kg

5-(4-Chloro-2,5-dimethylphenylsulfinyl)-1H-pyrazol-3(2H)-one [Compound 5]
EC50 [1]: 2880 nM

Nc1nc2ccc(OC(F)(F)F)cc2s1 [riluzole]
extension of patient lives (ALS patients): 2–3 months

5-(3,5-Dichlorophenylsulfonyl)-1H-pyrazol-3(2H)-one [Compound 7]
EC50 [1]: 1410 nM | CL’int ([2]; 5 μM, 1 h, with NADPH): 4.5 mL/min/kg | CL’int NADPH-free ([2]; 5 μM, absence of NADPH): 1.3 mL/min/kg | CL’int [3]: 15.3 mL/min/kg | Maximum Solubility (Aqueous solubility; 45 min): ≥500 µM | Maximum Solubility (Aqueous solubility; 16 h): ≥500 µM | Papp (A→B) (Caco-2 monolayer cells; Caco-2): 27.0 10^−6 cm/s | Papp (B→A) (Caco-2 monolayer cells; Caco-2): 4.4 10^−6 cm/s | Ratio (B→A / A→B) (Caco-2 monolayer cells): 0.2 | activity in primary cortical neuron cell protection assay (primary cortical neurons): active

5-(4-Chloro-2,5-dimethylphenylsulfonyl)-1H-pyrazol-3(2H)-one [Compound 8]
EC50 [1]: 1470 nM

O=c1cc(CSc2c(Cl)cccc2Cl)[nH][nH]1 [Compound 2]
activity in primary cortical neuron cell protection assay (primary cortical neurons): active

O=c1cc(COc2ccc(Cl)cc2)[nH][nH]1 [Compound 9, 5-((4-Chlorophenoxy)methyl)-1H-pyrazol-3(2H)-one]
CLint scaled at 1 h, 5 µM ([2]; CL’int, 1 h, with NADPH): 15.3 mL/min/kg | CL’int [3]: 24.5 mL/min/kg | CL’int NADPH-free [3]: 6.1 mL/min/kg

5-(4-Chlorophenylsulfinyl)-1H-pyrazol-3(2H)-one [Compound 4]
maximum viability in the cytotoxicity protection assay [1]: ~ 35% | EC50 [1]: > 32000 nM

O=c1cc(COc2cc(Cl)cc(Cl)c2)[nH][nH]1 [Compound 13, 5-((3,5-Dichlorophenoxy)methyl)-1H-pyrazol-3(2H)-one]
CLint scaled at 1 h, 5 µM ([2]; CL’int NADPH-free, absence of NADPH): 13 mL/min/kg | CL’int [3]: 64 mL/min/kg | CL’int NADPH-free [3]: 21 mL/min/kg | solubility at 45 min (Aqueous solubility; PBS with 1% DMSO): 250 µM (≈ 64.8 µg/mL) | solubility at 16 h (Aqueous solubility; PBS with 1% DMSO): 250 µM (≈ 64.8 µg/mL) | Ratio (B→A / A→B) (Caco-2 monolayer cells): 0.2–0.6 | activity in primary cortical neuron cell protection assay (primary cortical neurons): active | activity in SHSY-5Y cells (SHSY-5Y): active | activity in HeLa cells (HeLa): active | activity in HEK293 cells (HEK293): active | concentration at 0 h [4, 7]: 0 ng/mL | concentration at 3 h [4, 7]: 88800 ng/mL and 88.8 µM | concentration at 6 h [4, 7]: 90000 ng/mL and 90 µM | concentration at 12 h [4, 7]: 64400 ng/mL and 64.4 µM | concentration at 24 h [4, 7]: 1700 ng/mL and 1.7 µM | time of plasma peak ([4]; mice, i.p.): 3 to 6 h | AUC/Dose (In vivo rat PK profiling; 1 mg/kg i.v. single bolus): 184 ng × h/mL/dose | AUC/Dose (In vivo rat PK profiling; 1 mg/kg p.o. single bolus): 50 ng × h/mL/dose | IC50 (CYP2C19): > 50000 nM | activity in the 68 assays of LeadProfilingScreen [5]: No significant activity; also recorded: no significant binding

5-(4-Chlorophenylsulfonyl)-1H-pyrazol-3(2H)-one [Compound 6]
EC50 [1]: 4700 nM

O=c1cc(CSc2ccc(Cl)cc2)[nH][nH]1 [Compound 1]
microsomal metabolite identified [6]: sulfoxide
